# Measurements from ChEMBL document CHEMBL1938385, “Identification of Trypanosoma brucei leucyl-tRNA synthetase inhibitors by pharmacophore- and docking-based virtual screening and synthesis” (Bioorg Med Chem, 2012).
# Tests used:
# [1] = Inhibition of Trypanosoma brucei LeuRS preincubated for 20 mins prior to reaction initiation by aminoacylation assay
# In short: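 Enzyme, compound, tRNA and 0.003 mCi/mL [¹⁴C]-leucine were incubated 20 min at 37 °C, then 4 mM ATP was added to start the reaction. Precipitated [¹⁴C]-Leu-tRNA^Leu on dried filter paper was measured by scintillation counting.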
# [2] = Inhibition of Escherichia coli LeuRS
# [3] = Inhibition of human LeuRS
# [4] = Inhibition of Staphylococcus aureus LeuRS
SMILES,IC50 [1] [µM],further results
COc1ccc(C(=O)C2=C(O)C(=O)N(CCc3c[nH]c4ccccc34)C2c2ccc(C(C)C)cc2)cc1 (stereo unspecified),90.5,–
COc1ccc(C(=O)C2=C(O)C(=O)N(CCc3c[nH]c4ccccc34)C2c2cccc(F)c2)cc1 (stereo unspecified),170,–
COc1ccc(C(=O)C2=C(O)C(=O)N(CCc3c[nH]c4ccccc34)C2c2ccccc2F)cc1 (stereo unspecified),269,–
COc1ccc(C(=O)C2=C(O)C(=O)N(CCc3c[nH]c4ccccc34)C2c2ccc(F)cc2)cc1 (stereo unspecified),64.7,–
COc1ccc(C(=O)C2=C(O)C(=O)N(CCc3c[nH]c4ccccc34)C2c2ccccc2Cl)cc1 (stereo unspecified),125,–
COc1ccc(C(=O)C2=C(O)C(=O)N(CCc3c[nH]c4ccccc34)C2c2ccc(Cl)cc2)cc1 (stereo unspecified),86.9,–
COc1ccc(C(=O)C2=C(O)C(=O)N(CCc3c[nH]c4ccccc34)C2c2ccccc2)cc1 (stereo unspecified),260,–
COc1ccc(C(=O)C2=C(O)C(=O)N(CCc3c[nH]c4ccccc34)C2c2ccc(C)cc2)cc1 (stereo unspecified),117,–
CCc1ccc(C2C(C(=O)c3ccc(OC)cc3)=C(O)C(=O)N2CCc2c[nH]c3ccccc23)cc1 (stereo unspecified),71.4,–
COc1ccc(C(=O)C2=C(O)C(=O)N(CCc3c[nH]c4ccccc34)C2c2ccc(OC)cc2)cc1 (stereo unspecified),334,–
COc1ccc(C(=O)C2=C(O)C(=O)N(CCc3c[nH]c4ccccc34)C2c2ccccc2OC)cc1 (stereo unspecified),190,–
COc1ccccc1C1C(C(=O)c2ccc(Cl)cc2)=C(O)C(=O)N1CCc1c[nH]c2ccccc12 (stereo unspecified),107,–
O=C(C1=C(O)C(=O)N(CCc2c[nH]c3ccccc23)C1c1cccc(O)c1)c1ccc(Cl)cc1 (stereo unspecified),588,–
O=C(C1=C(O)C(=O)N(CCc2c[nH]c3ccccc23)C1c1ccc(Cl)cc1)c1ccc(F)cc1 (stereo unspecified),> 1000,–
O=C(C1=C(O)C(=O)N(CCc2c[nH]c3ccccc23)C1c1ccccc1)c1ccc(F)cc1 (stereo unspecified),> 1000,–
O=C(C1=C(O)C(=O)N(CCc2c[nH]c3ccccc23)C1c1cccc(F)c1)c1ccccc1 (stereo unspecified),> 1000,–
CCc1ccc(C2C(C(=O)c3ccc(OC)cc3)=C(O)C(=O)N2CCCNC(=O)OC(C)(C)C)cc1 (stereo unspecified),269,–
CCc1ccc(C2C(C(=O)c3ccc(OC)cc3)=C(O)C(=O)N2c2ccc(CNC(=O)OC(C)(C)C)cc2)cc1 (stereo unspecified),102,–
CCc1ccc(C2C(C(=O)c3ccc(OC)cc3)=C(O)C(=O)N2CCCNC(=O)CC(C)C)cc1 (stereo unspecified),> 1000,–
CCc1ccc(C2C(C(=O)c3ccc(OC)cc3)=C(O)C(=O)N2Cc2ccc3c(c2)OCO3)cc1 (stereo unspecified),174,–
CCc1ccc(C2C(C(=O)c3ccc(OC)cc3)=C(O)C(=O)N2Cc2ccc(C(=O)O)cc2)cc1 (stereo unspecified),656,–

SMILES,IC50 [1] [µM],further results
CCc1ccc(C2C(C(=O)c3ccc(OC)cc3)=C(O)C(=O)N2CCCn2ccnc2)cc1 (stereo unspecified),716,–
CCc1ccc(C2C(C(=O)c3ccc(OC)cc3)=C(O)C(=O)N2CCCN)cc1 (stereo unspecified),> 1000,–
CCc1ccc(C2C(C(=O)c3ccc(OC)cc3)=C(O)C(=O)N2c2ccc(CN)cc2)cc1 (stereo unspecified),> 1000,–
COc1ccc(C(=O)C2=C(O)C(=O)N(CCc3c[nH]c4ccccc34)C2c2ccc(C(F)(F)F)cc2)cc1 (stereo unspecified),68.1,–
COc1ccc(C(=O)C2=C(O)C(=O)N(CCc3c[nH]c4ccccc34)C2c2ccc(C(C)(C)C)cc2)cc1 (stereo unspecified),94.5,–
CCCCc1ccc(C2C(C(=O)c3ccc(OC)cc3)=C(O)C(=O)N2CCc2c[nH]c3ccccc23)cc1 (stereo unspecified),43.9,–
COc1ccc(C(=O)C2=C(O)C(=O)N(CCc3c[nH]c4ccccc34)C2c2ccc(CC(C)C)cc2)cc1 (stereo unspecified),31.9,–
COc1ccc(C(=O)C2=C(O)C(=O)N(CCc3c[nH]c4ccccc34)C2c2ccc(-c3ccccc3)cc2)cc1 (stereo unspecified),43.1,–
COc1ccc(C(=O)C2=C(O)C(=O)N(CCc3c[nH]c4ccccc34)C2c2ccc3ccccc3c2)cc1 (stereo unspecified),85.5,–
COc1ccc(C(=O)C2=C(O)C(=O)N(CCc3c[nH]c4ccccc34)C2c2ccc(F)cc2Br)cc1 (stereo unspecified),110,–
CCCCCC1C(C(=O)c2ccc(OC)cc2)=C(O)C(=O)N1CCc1c[nH]c2ccccc12 (stereo unspecified),111,–
CC(C)Cc1ccc(C2C(C(=O)c3ccc(Cl)cc3)=C(O)C(=O)N2CCc2c[nH]c3ccccc23)cc1 (stereo unspecified),41,–
CC(C)Cc1ccc(C2C(C(=O)c3ccc(F)cc3F)=C(O)C(=O)N2CCc2c[nH]c3ccccc23)cc1 (stereo unspecified),175,–
CCc1ccc(C2C(C(=O)c3cccc4ccccc34)=C(O)C(=O)N2CCc2c[nH]c3ccccc23)cc1 (stereo unspecified),80,–
CC[C@H](C)[C@H](N)C(=O)NS(=O)(=O)OC[C@H]1O[C@@H](c2nc(-c3ccccc3)ns2)[C@H](O)[C@@H]1O,–,IC50 [2]: 1 µM; IC50 [3]: 200 µM; IC50 [4]: > 20 µM
CC(C)C[C@H](N)C(=O)NS(=O)(=O)OC[C@H]1O[C@@H](c2nc(-c3ccc(Oc4ccccc4)cc3)ns2)[C@H](O)[C@@H]1O,–,IC50 [2]: 0.0016 µM; IC50 [3]: 0.6 µM; IC50 [4]: 0.054 µM
CC(C)C[C@H](N)C(=O)NS(=O)(=O)OC[C@H]1O[C@@H](c2nc(CCc3cccc(Oc4ccccc4)c3)ns2)[C@H](O)[C@@H]1O,–,IC50 [2]: 0.006 µM; IC50 [3]: 1.15 µM; IC50 [4]: 0.1 µM
CC(C)C[C@H](N)C(=O)NS(=O)(=O)OC[C@H]1O[C@@H](c2nc(CCc3ccccc3)ns2)[C@H](O)[C@@H]1O,–,IC50 [2]: < 0.002 µM; IC50 [3]: 0.73 µM; IC50 [4]: 0.09 µM
CC[C@H](C)[C@H](N)C(=O)NS(=O)(=O)OCc1oc(-c2nc(-c3ccccc3)cs2)c(O)c1O,–,IC50 [2]: 0.0016 µM; IC50 [3]: 0.6 µM
CC[C@H](C)[C@H](N)C(=O)NS(=O)(=O)CC(=O)O[C@H]1CC[C@H]2C(C(N)=O)=CN(C)C[C@@H]12,–,IC50 [4]: 0.42 µM
CC[C@H](C)[C@H](N)C(=O)NS(=O)(=O)CC(=O)N[C@]1(C(=O)OC)[C@@H]2CN(C)C=C(C(N)=O)[C@@H]2C[C@@H]1O,–,IC50 [4]: 186 µM
